The test system of data set [1] is Plasma. In words: Drug metabolism in human plasma assessed as deltaH7Q6 metabolite formation at 50 uM after 18 hrs by MALDI-TOF analysis. The format is ADME, cell-free. The procedure, abridged:
(§1)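 Peptide from a 1 mM DMSO stock was diluted to 50 μM in citrated mouse, rat or human plasma and incubated at 37 °C for up to 2 days. Samples taken at time points were quenched in 1:1 acetonitrile/methanol and centrifuged. The supernatant was mixed with ammonium bicarbonate in acetonitrile/water, and parent peptide and metabolites were detected by MALDI-TOF.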

The subject of data set [2] is Plasma. As to the kind of experiment: Drug metabolism in human plasma assessed as deltaLeu6 metabolite formation at 50 uM after 18 hrs by MALDI-TOF analysis. The data set is classed as ADME, cell-free. The procedure, abridged:
as §1

Data set [3] deals with Plasma kallikrein (Rattus norvegicus, UniProt P14272). As to the kind of experiment: Inhibition of recombinant Sprague-Dawley rat plasma kallikrein using fluorogenic H-Pro-Phe-Arg-AMC peptide as substrate preincubated for 15 mins followed by substrate addition measured by fluorescence-based assay. Conditions: read-out: Ki(app).
Plasma kallikrein (Rattus norvegicus, UniProt P14272), sequence (P14272 20-390 limits assumed): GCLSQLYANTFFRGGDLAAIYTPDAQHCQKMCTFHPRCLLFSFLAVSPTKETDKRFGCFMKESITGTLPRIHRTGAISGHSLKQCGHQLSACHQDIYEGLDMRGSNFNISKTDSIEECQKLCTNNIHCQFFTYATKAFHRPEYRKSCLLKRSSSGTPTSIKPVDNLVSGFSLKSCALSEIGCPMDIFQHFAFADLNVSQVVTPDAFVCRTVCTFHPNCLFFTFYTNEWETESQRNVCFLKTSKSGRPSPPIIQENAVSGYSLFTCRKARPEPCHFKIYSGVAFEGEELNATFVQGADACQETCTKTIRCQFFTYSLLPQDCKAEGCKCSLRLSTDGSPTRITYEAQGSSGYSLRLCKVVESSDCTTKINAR
Plasma kallikrein (Rattus norvegicus, UniProt P14272), sequence (P14272 391-638 limits assumed): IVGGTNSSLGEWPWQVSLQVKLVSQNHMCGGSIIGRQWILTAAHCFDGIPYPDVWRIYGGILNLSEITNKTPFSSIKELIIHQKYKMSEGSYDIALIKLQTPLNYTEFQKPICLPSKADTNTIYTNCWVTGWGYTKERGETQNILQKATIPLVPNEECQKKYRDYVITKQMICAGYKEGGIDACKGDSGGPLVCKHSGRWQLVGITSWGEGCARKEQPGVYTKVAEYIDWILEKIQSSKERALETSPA
In data set [4] the target is (UniProt A0A8D1M4K5). In words: Inhibition of pig plasma kallikrein using fluorogenic H-Pro-Phe-Arg-AMC peptide as substrate preincubated for 15 mins followed by substrate addition measured by fluorescence-based assay. Further details: species or system Sus scrofa. Conditions: read-out: Ki(app).
Data set [5] concerns Plasma. As to the kind of experiment: Drug metabolism in human plasma assessed as deltaL6H7Q6 metabolite formation at 50 uM after 18 hrs by MALDI-TOF analysis. The format is ADME, cell-free. In short, it runs like this: as §1
Data set [6] can be described thus: Half life in human plasma at 4 uM measured up to 24 hrs by LC-MS/MS analysis. The format is ADME, cell-free. The procedure, abridged:
(§2)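 Peptide from a 0.16 mM DMSO stock was added to human, rat or mouse plasma (final 4 μM) or to homogenized human vitreous (final 1 μM), with internal standard. Samples were incubated at 37 °C for up to 24 h and extracted with water/acetonitrile/methanol 1:3:3.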

Data set [7] is described as follows: Plasma clearance in Sprague-Dawley rat at 10 mg/kg, iv administered as infusion over 1 hr measured up to 240 mins post dose by LC-MS/MS analysis. The format is ADME, organism-based. In short, it runs like this: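 Groups of 2 male Sprague-Dawley rats; 10 mg/kg infused into the jugular vein over 1 h. Serial blood drawn via tail-vein cannulae at 5–240 min into EDTA tubes and processed to plasma. Plasma assayed by LC-MS/MS against a 16–4000 ng/mL calibration line in control rat plasma.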

Data set [8] has as its system Plasma. As to the kind of experiment: Drug metabolism in rat plasma assessed as (5R,8S,11S,14S,17S,20S,23R)-29-[[(2R)-2-acetamido-3-[[(1S)-2-hydroxy-1-(hydroxymethyl)-2-oxo-ethyl]amino]-3-oxo-propyl]sulfanylmethyl]-5-amino-14-(3-amino-3-oxo-propyl)-17-(carboxymethyl)-11-(1H-imidazol-5-ylmethyl)-8,20-diisobutyl-6,9,12,15,18,21-hexaoxo-3,25-dithia-7,10,13,16,19,22-hexazabicyclo[25.3.1]hentriaconta-1(31),27,29-triene-23-carboxylic acid metabolite formation at 50 uM after 18 hrs by MALDI-TOF analysis. The format is ADME, cell-free. In short, it runs like this: as §1

The subject of data set [9] is Plasma. In words: Drug metabolism in rat plasma assessed as (5R,8S,11S,14S,17S,20S,23R)-29-[[(2R)-2-acetamido-3-hydroxy-3-oxo-propyl]sulfanylmethyl]-5-amino-14-(3-amino-3-oxo-propyl)-17-(carboxymethyl)-11-(1H-imidazol-5-ylmethyl)-8,20-diisobutyl-6,9,12,15,18,21-hexaoxo-3,25-dithia-7,10,13,16,19,22-hexazabicyclo[25.3.1]hentriaconta-1(31),27,29-triene-23-carboxylic acid metabolite formation at 50 uM after 18 hrs by MALDI-TOF analysis. The format is ADME, cell-free. In short, it runs like this: as §1

In data set [10] the target is Plasma kallikrein (Homo sapiens, UniProt P03952). As to the kind of experiment: Inhibition of human plasma kallikrein using fluorogenic H-Pro-Phe-Arg-AMC peptide as substrate preincubated for 15 mins followed by substrate addition measured by fluorescence-based assay. Conditions: read-out: Ki(app).
Plasma kallikrein (Homo sapiens, UniProt P03952), sequence (P03952 20-390 limits assumed): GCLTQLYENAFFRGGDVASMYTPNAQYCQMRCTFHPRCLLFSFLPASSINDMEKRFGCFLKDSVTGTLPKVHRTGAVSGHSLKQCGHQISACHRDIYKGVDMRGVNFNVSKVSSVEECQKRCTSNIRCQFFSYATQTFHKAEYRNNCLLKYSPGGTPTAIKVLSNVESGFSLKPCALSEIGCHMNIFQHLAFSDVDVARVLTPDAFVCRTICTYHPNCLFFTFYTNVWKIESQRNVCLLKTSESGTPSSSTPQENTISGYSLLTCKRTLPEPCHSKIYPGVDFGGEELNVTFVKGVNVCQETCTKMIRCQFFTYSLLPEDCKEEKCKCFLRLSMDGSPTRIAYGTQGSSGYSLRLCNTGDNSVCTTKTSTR
Plasma kallikrein (Homo sapiens, UniProt P03952), sequence (P03952 391-638 limits assumed): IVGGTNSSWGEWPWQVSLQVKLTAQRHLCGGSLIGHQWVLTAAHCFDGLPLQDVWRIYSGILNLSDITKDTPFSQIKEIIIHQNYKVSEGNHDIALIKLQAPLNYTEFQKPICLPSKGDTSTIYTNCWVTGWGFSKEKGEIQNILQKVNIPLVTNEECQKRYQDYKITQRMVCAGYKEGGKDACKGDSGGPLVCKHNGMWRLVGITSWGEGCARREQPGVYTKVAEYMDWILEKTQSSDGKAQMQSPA
A short description of data set [11]: Half life in human vitreous humor at 1 uM measured up to 24 hrs by LC-MS/MS analysis. The format is ADME, tissue-based. The procedure, abridged:
as §2

Data set [12] concerns Plasma. As to the kind of experiment: Drug metabolism in rat plasma assessed as (5R,8S,11S,14S,17S,20S,23R)-29-[[(2R)-2-acetamido-3-[[(1S)-1-(hydroxymethyl)-2-[[(1S)-2-[(2S)-2-[[(1S)-2-hydroxy-1-methyl-2-oxo-ethyl]carbamoyl]pyrrolidin-1-yl]-1-(1H-indol-3-ylmethyl)-2-oxo-ethyl]amino]-2-oxo-ethyl]amino]-3-oxo-propyl]sulfanylmethyl]-5-amino-14-(3-amino-3-oxo-propyl)-17-(carboxymethyl)-11-(1H-imidazol-5-ylmethyl)-8,20-diisobutyl-6,9,12,15,18,21-hexaoxo-3,25-dithia-7,10,13,16,19,22-hexazabicyclo[25.3.1]hentriaconta-1(31),27,29-triene-23-carboxylic acid metabolite formation at 50 uM after 18 hrs by MALDI-TOF analysis. The data set is classed as ADME, cell-free. In short, it runs like this:
as §1

A short description of data set [13]: Inhibition of rabbit plasma kallikrein using fluorogenic H-Pro-Phe-Arg-AMC peptide as substrate preincubated for 15 mins followed by substrate addition measured by fluorescence-based assay. The arrangement: species or system Oryctolagus cuniculus. Conditions: read-out: Ki(app). In short, it runs like this: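 Assays ran at 25 °C in 50 mM Tris-HCl, 250 mM NaCl, 1.5 μM BSA, pH 7.5. PKal (nominal 1–2 nM) was preincubated 15 min with serially diluted peptide. […] Human PKal was purified from plasma; rat PKal was made in-house or bought; other species were purified in-house from kaolin-activated plasma.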

The nature of data set [14]: Half life in rat plasma at 4 uM measured up to 24 hrs by LC-MS/MS analysis. The data set is classed as ADME, cell-free. In short, it runs like this: as §2
Data set [15] in a line: Half life in mouse plasma at 4 uM measured up to 24 hrs by LC-MS/MS analysis. The data set is classed as ADME, cell-free. The procedure, abridged:
as §2

The test system of data set [16] is Rattus norvegicus. As to the kind of experiment: Antiinflammatory activity in Sprague-Dawley rat assessed as inhibition carrageenan-induced paw edema at 5 mg/kg, ip pretreated for 30 mins followed by carrageenan challenge measured up to 8 hrs post carrageenan challenge. The data set is classed as functional.
For data set [17], the system named is Rattus norvegicus. In words: Antiinflammatory activity in Sprague-Dawley rat assessed as inhibition carrageenan-induced paw edema at 5 mg/kg, ip pretreated for 15 mins followed by carrageenan challenge measured at 2 hrs post carrageenan challenge. Conditions: read-out: INH. (In general: In the carrageenan paw model, swelling and tenderness develop within hours.)

Data set [18] concerns Rattus norvegicus. As to the kind of experiment: Antiinflammatory activity in Sprague-Dawley rat assessed as inhibition carrageenan-induced paw edema at 5 mg/kg, ip pretreated for 15 mins followed by carrageenan challenge measured at 4 hrs post carrageenan challenge. The data set is classed as functional. The procedure, abridged: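 Male Sprague-Dawley rats got an IP pretreatment 15 min before a subplantar carrageenan injection. Paw volume was recorded at 1, 2, 4 and 6 h after carrageenan. Percent inhibition of paw edema was calculated against a vehicle-treated group.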

The subject of data set [19] is Rattus norvegicus. In words: Antiinflammatory activity in Sprague-Dawley rat assessed as inhibition carrageenan-induced paw edema at 5 mg/kg, ip pretreated for 15 mins followed by carrageenan challenge measured at 1 hr post carrageenan challenge. The note with it: read-out: INH.
Data set [20] relates to Rattus norvegicus. In words: Antiinflammatory activity in Sprague-Dawley rat assessed as inhibition carrageenan-induced paw edema at 5 mg/kg, ip pretreated for 15 mins followed by carrageenan challenge measured at 6 hrs post carrageenan challenge. The format is functional. In short, it runs like this:
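Male Sprague-Dawley rats received peptide IP (30, 10 or 3 mg/kg), or indomethacin IP at 5 mg/kg, 15 min before subplantar carrageenan. Paw volume was followed over time against a vehicle group.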

Data set [21] deals with Coagulation factor XI (Homo sapiens, UniProt P03951). As to the kind of experiment: Inhibition of factor 11a (unknown origin).
Coagulation factor XI, sequence (P03951 19-387 limits assumed): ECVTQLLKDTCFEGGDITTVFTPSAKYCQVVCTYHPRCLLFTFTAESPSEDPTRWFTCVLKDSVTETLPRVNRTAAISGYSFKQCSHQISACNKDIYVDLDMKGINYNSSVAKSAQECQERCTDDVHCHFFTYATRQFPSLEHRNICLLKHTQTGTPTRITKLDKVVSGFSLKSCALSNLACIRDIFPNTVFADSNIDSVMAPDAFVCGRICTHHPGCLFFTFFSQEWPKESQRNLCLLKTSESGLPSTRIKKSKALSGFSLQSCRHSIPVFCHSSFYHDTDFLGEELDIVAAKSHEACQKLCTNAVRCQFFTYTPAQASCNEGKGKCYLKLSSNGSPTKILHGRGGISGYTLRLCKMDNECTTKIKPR
Coagulation factor XI, sequence (P03951 388-625 limits assumed): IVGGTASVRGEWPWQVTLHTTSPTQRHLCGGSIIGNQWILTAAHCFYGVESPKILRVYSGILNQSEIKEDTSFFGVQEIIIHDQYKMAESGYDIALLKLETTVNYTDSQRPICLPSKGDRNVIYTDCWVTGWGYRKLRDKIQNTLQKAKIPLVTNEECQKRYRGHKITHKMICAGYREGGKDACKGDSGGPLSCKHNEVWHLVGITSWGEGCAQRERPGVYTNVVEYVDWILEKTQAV
In data set [22] the test system is Plasma. As to the kind of experiment: Anti-coagulating activity in human plasma assessed as increase in coagulation time at 14 uM by aPTT assay relative to control. The data set is classed as functional.

Results on three compounds are retold here after ChEMBL document CHEMBL4033799, “Stable and Long-Lasting, Novel Bicyclic Peptide Plasma Kallikrein Inhibitors for the Treatment of Diabetic Macular Edema” (J Med Chem, 2018).

*1 amine or outer side, *2 acyl side, *3 side chain or, on linkers, in order; H or OH if unused. Where a SMILES comes first, the peptide text is derived from it. Bridges are numbered along the chain shown (N, C = ends). TBMB = c1c(C[*:1])cc(C[*:3])cc1C[*:2]

With `CC(=O)N[C@H]1CSCc2cc3cc(c2)CSC[C@H](NC(=O)[C@H](CCCNC(=N)N)NC(=O)[C@H](C)NC(=O)[C@@H]2CCCN2C(=O)[C@H](Cc2c[nH]c4ccccc24)NC(=O)[C@H](CO)NC1=O)C(=O)N[C@@H](CC(C)C)C(=O)N[C@@H](Cc1cnc[nH]1)C(=O)N[C@@H](CCC(N)=O)C(=O)N[C@@H](CC(=O)O)C(=O)N[C@@H](CC(C)C)C(=O)N[C@H](C(=O)O)CSC3` (Ac-CSWPARCLHQDLC-OH; linker 1-7-13 via TBMB), the Drug metabolism result in data set [1], in data set [2], in data set [5], in [8], in [9] and in data set [12] was “Metabolite_Detected” each time. Moreover, the Ki in data set [3] was determined as 2 nM; in [4], 3.6 nM; in data set [10], 0.15 nM; in [13], 10 nM. The half-life (in general, how long it takes for the measured level to halve) at 4 µM in [6] is 7 h; in [14], 2.8 h; in [15], 1.5 h. Further, the clearance (in general, a measure of how efficiently the substance is removed, as volume per time) in [7] came to 156 mL/min/kg. In addition, the half-life at 1 µM in data set [11] is over 24 h.

For the compound `COc1ccc2c(c1)c(CC(=O)O)c(C)n2C(=O)c1ccc(Cl)cc1` [INDOMETHACIN], the inhibition in vivo at 5 mg/kg in [16] came out at 47.2%; in data set [17], 56%; in data set [18], 54%; in [19] it was 79%; in [20], 48%.

With `Cc1cc(Oc2nc(Oc3cccc(C(=N)N)c3)c(F)c(NC(C)CCc3ccccc3)c2F)c(C(=O)O)cc1N(C)C` (configuration not stated), in data set [21], the Ki stood at 1000 nM. The “fold change (FC)” value in data set [22] was 2.
